These results are taken from ChEMBL document CHEMBL1157326, “Nortriterpenoids from Schisandra lancifolia” (J Nat Prod, 2006).

Series [1] is described as follows: Cytotoxicity against human C8166 cells by MTT method. The class given is cell-based. A digest of the protocol: (§1)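 C8166 cells were used for both assays, with AZT as the positive control. Protection from HIV-1 cytopathic effect gave the EC50, and MTT viability on the same cells, run in parallel, gave the CC50.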
In general terms: Tetrazolium assays rely on reduction of a dye to a coloured formazan, in cell work by metabolically active cells.

Series [2] has as its system Human immunodeficiency virus 1. The experiment in a line: Antiviral activity against HIV1 3B in human C8166 cells assessed as inhibition of virus-induced cytopathic effect. Format: functional, organism-based. The settings on record: Human immunodeficiency virus 1, 3B. A digest of the protocol:
as §1

Series [3] is described as follows: Selectivity index, CC50 for human C8166 cells to EC50 for HIV1 3B. Format: toxicity, cell-based. As to conditions: read-out: Ratio CC50/EC50. A digest of the protocol: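 The ratio is built from a CC50 (MTT viability of C8166 cells) and an EC50 (inhibition of HIV-1 cytopathic effect in C8166 cells), both determined in parallel.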

Each structure is given as a SMILES string. Values after ≈ are worked out from the molar mass of the structure shown.

Broadly, the CC50 is the concentration giving 50% cytotoxicity. Low values mean greater toxicity to the cells, high ones lower toxicity to the cells. A word on the EC50: it is the concentration that produces a half-maximal response.

For `CC1=C[C@@H]([C@H]2[C@H](C)C(=O)[C@@]3(C)CC[C@]45C[C@]67OC(=O)C[C@H]6OC(C)(C)[C@@H]7C[C@H](O)[C@H]4C(=O)[C@@](O)(O5)[C@@H]23)OC1=O` [LANCIFODILACTONE I], the CC50 in series [1] was > 200 µg/mL. Besides, the EC50 in series [2] amounted to 96.4 µg/mL (≈ 177 µM). Moreover, in series [3], the selectivity ratio was > 2.08.
With `CC(=O)O[C@H]1C[C@H]2C(C)(C)O[C@@H]3CC(=O)O[C@@]32C[C@]23CC[C@]4(C)C(=O)[C@@H](C)[C@H]([C@@H]5C=C(C)C(=O)O5)[C@@H]4[C@](O)(O2)C(=O)[C@H]13` [LANCIFODILACTONE J], in series [1], the CC50 was > 200 µg/mL. Also, the EC50 in series [2] stood at 88.3 µg/mL (≈ 151 µM). The selectivity ratio in series [3] was > 2.26.
On to `CC1=C[C@@H]([C@H]2[C@H](C)C(=O)[C@@]3(C)CC[C@]45C[C@]67OC(=O)C[C@H]6OC(C)(C)[C@@H]7CC=C4C(=O)[C@@](O)(O5)[C@@H]23)OC1=O` [LANCIFODILACTONE K], for which the CC50 in series [1] was > 200 µg/mL. Moreover, the EC50 in series [2] stood at 78.5 µg/mL (≈ 149 µM). The selectivity ratio in series [3] is > 2.55.
On to `C[C@@H]1C(=O)[C@@]2(C)CC[C@]34C[C@]56OC(=O)C[C@H]5OC(C)(C)[C@@H]6C[C@H](O)[C@H]3C(=O)[C@@]3(O[C@H]5[C@H](OC(=O)[C@]5(C)O)[C@@H]1[C@H]32)O4` [LANCIFODILACTONE L], for which the CC50 in series [1] was > 200 µg/mL. The EC50 in series [2] was found to be 100 µg/mL (≈ 178 µM). Further, the selectivity ratio in series [3] was > 2.
`CC1=C2[C@H]3OC(=O)[C@@H](C)[C@H]3O[C@]34O[C@@]5(CC[C@](C)(C1=O)[C@H]23)C[C@]12OC(=O)C[C@H]1OC(C)(C)[C@@H]2C[C@H](O)[C@H]5C4=O` [LANCIFODILACTONE M]: the CC50 in series [1] was > 200 µg/mL. The EC50 in series [2] was determined as 76.6 µg/mL (≈ 141 µM). The selectivity ratio in series [3] was > 2.61.
`C[C@@H]1C(=O)[C@@]2(C)CC[C@]34C[C@]56OC(=O)C[C@H]5OC(C)(C)[C@@H]6CC=C3C(=O)[C@@]3(O[C@H]5[C@H](OC(=O)[C@]5(C)O)[C@@H]1[C@H]32)O4` [LANCIFODILACTONE N] showed a CC50 in series [1] of 186 µg/mL (≈ 343 µM). Also, in series [2], the EC50 is 77.6 µg/mL (≈ 143 µM). For the same compound, in series [3], the selectivity ratio was 2.4.
Consider `Cc1cn([C@H]2C[C@H](N=[N+]=[N-])[C@@H](CO)O2)c(=O)[nH]c1=O` [ZIDOVUDINE], for which the half-maximal cytotoxic concentration (CC50) in series [1] was > 200 µg/mL. In addition, in series [2], the EC50 worked out at 0.0033 µg/mL (≈ 0.0123 µM). In addition, the selectivity ratio in series [3] was > 60600.
